Bioassay records from PubChem BioAssay.
The list is not random: actives were taken first. Their share in the collection is about 1.9%.
RAD52 anneal inh – blocks human RAD52 DNA annealing; P43351; recombinant RAD52 DNA annealing, FRET fluorescence; inhibition, % at 18.7 µM; 0.46% of 360,000 active; AID 651710;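 active = every replicate showing at least 50% inhibition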
Target sequence (P43351 whole entry, looked up): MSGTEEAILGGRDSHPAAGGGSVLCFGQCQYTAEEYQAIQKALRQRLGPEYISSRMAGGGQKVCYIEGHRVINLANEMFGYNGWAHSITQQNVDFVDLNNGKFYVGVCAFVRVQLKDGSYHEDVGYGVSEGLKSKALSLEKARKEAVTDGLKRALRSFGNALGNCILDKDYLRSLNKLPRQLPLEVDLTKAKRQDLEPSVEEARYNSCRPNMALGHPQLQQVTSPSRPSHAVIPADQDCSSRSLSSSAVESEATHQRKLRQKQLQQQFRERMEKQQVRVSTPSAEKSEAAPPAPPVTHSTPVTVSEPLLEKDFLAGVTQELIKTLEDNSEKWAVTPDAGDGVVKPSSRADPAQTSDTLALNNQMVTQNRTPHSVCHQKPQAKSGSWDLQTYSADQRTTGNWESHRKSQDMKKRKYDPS
Cneo AK release – causes C. neoformans cell lysis. adenylate kinase release luminescence, 4 h; normalised: neutral wells 0, clomiphene wells 100. lysis activity, % at 15 µM. 0.2% of 360,000 active. AID 651654;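 active = mean lysis activity across replicates of at least 80%, whatever share of replicates individually reach that level; inactive = mean lysis activity below 80%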
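read-out = cell lysis signal | test system = log-phase Cryptococcus neoformans yeast cells | input = cells at 5 × 10^6 per mL | medium = fresh YPD growth medium | signal = luminescent adenylate kinase detection reagent | timing = 4 h at 37 °C static, read 1 h later | dosing = single dose | controls = Clomiphene as positive lysis control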
PglD inh – blocks C. jejuni PglD acetyltransferase activity | purified PglD enzyme, DTNB colorimetric CoA detection | inhibition, % at 12.5 µM | 0.098% of 360,000 active | AID 602405; in the data active = inhibition above about 16%, passing the limit was not always enough
rRNA inh HTS – selective bacterial rRNA inhibition in E. coli; E. coli WT GFP vs humanized-ribosome RFP mutants, fluorescence, 24 h; stronger effect = lower value; DMSO median 0, no signal -100; GFP signal change (wild-type ribosome), % (no concentration beside the values); 1.6% of 350,000 active;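 active = significant combined selectivity score with lowered wild-type GFP, culture density cut under 30%, mutant RFP and density less affected; inactive = any of these conditions unmet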
RAD54 branch – inhibitors of human RAD54 branch migration. Q92698. RAD54 Holliday junction branch migration, FAM/BHQ fluorescence. inhibition, % at 10.4 µM. 0.14% of 360,000 active;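 active = mean normalized replicate activity at least 40 and at least half of replicates scoring 40 or more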;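 also: inhibitors cause a drop in the FAM fluorescence signal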
Of the large screens only hits and unclear results are named; the others gave an inactive call; ! = not active in a repeat.

Cc1ccc(S(=O)(=O)N(C)C[C@@H]2Oc3ccc(NC(=O)Nc4ccc(F)cc4)cc3CC(=O)N([C@@H](C)CO)C[C@@H]2C)cc1	none (no result: RAD52 anneal inh, Cneo AK release, PglD inh, RAD54 branch)
Cc1ccc(-c2ccc([C@H]3[C@@H](CO)N4CCCCN(S(=O)(=O)c5cccc(C)c5)C[C@H]34)cc2)cc1	RAD52 anneal inh 69.8 (no result: rRNA inh HTS)
CC(C)NC(=O)Nc1ccc2c(c1)C(=O)N([C@@H](C)CO)C[C@@H](C)[C@@H](CN(C)C(=O)NC(C)C)OCCCC[C@H](C)O2	none
CCNC(=O)[C@@H]1[C@@H](CO)[C@@H]2Cn3c(cccc3=O)[C@@H]2N1Cc1ccccc1Cl	none
CCOC(=O)c1c(NC(=S)Nc2ccccc2)sc(C)c1C	none
O/N=C(/c1ccccc1)c1cc2cc(Br)cc(Br)c2o1	rRNA inh HTS -23
CCC(CN(C)C)Oc1cc(NCc2ccccc2)c2ncn(C(C)C)c2c1 (configuration not stated)	RAD54 branch 70 (no result: RAD52 anneal inh, rRNA inh HTS)
CCCN(C)C[C@@H]1Oc2ncc(C#Cc3ccccc3OC)cc2C(=O)N([C@H](C)CO)C[C@@H]1C	RAD52 anneal inh 57 (no result: rRNA inh HTS)
Cc1cccc2sc(NNC(=O)c3cc(=O)c4ccccc4o3)nc12	none
O=C(CSc1ccccc1)N/N=C/c1ccccc1O	rRNA inh HTS -19 (no result: Cneo AK release, PglD inh, RAD54 branch)
Cc1nn(C(=O)C2CC2)c(C)c1Sc1ccc(Cl)cc1	none
Cc1noc(C)c1NC(=O)Nc1ccc2c(c1)C(=O)N([C@@H](C)CO)C[C@H](C)[C@@H](CN(C)S(=O)(=O)c1ccccc1)OCCCC[C@H](C)O2	none
COc1ccccc1C#Cc1ccc2c(c1)[C@H]1[C@H](CCN1C(=O)c1ccncc1)[C@@H](CO)N2	RAD52 anneal inh 87 (no result: Cneo AK release, PglD inh, RAD54 branch)
CCCC#Cc1ccc([C@H]2[C@@H](CO)N3C(=O)CN(C(=O)c4cccc(F)c4)C[C@@H]23)cc1	none (no result: RAD52 anneal inh, Cneo AK release, PglD inh, RAD54 branch)
C[C@H]1CN([C@@H](C)CO)S(=O)(=O)c2ccc(C#Cc3cccc(F)c3)cc2O[C@@H]1CN(C)C(=O)NC1CCCCC1	Cneo AK release 102.2
CCC(=O)N1[C@H](CO)[C@@H](c2ccc(-c3cccnc3)cc2)[C@@H]1CN(C)C(C)=O	Cneo AK release 104 (no result: RAD52 anneal inh)
O=C1CCCCn2cc(nn2)COC[C@@H](c2ccccc2)N1	none (no result: RAD52 anneal inh, Cneo AK release, PglD inh, RAD54 branch)
COc1ccccc1C(=O)C1CCCN(C(=O)CCC(=O)c2ccccc2)C1 (configuration not stated)	rRNA inh HTS -28 (no result: Cneo AK release, PglD inh, RAD54 branch)
Clc1cccc(CN2CCN(Cc3nc(CCc4ccccc4)no3)CC2)c1	rRNA inh HTS -32
O=[N+]([O-])c1ccc(O)c(C2=NNC(c3ccccc3F)C2)c1 (configuration not stated)	rRNA inh HTS -54.0
Cc1ccc(SCc2c(C(=O)N/N=C/c3ccccc3)nnn2-c2nonc2N)cc1	rRNA inh HTS -16.3 (no result: Cneo AK release, PglD inh, RAD54 branch)
COc1cc2c(c(OC)c1OC)-c1c(cc3c(c1OC)OCO3)[C@@H](OC(C)=O)[C@H](C)[C@H](C)C2	rRNA inh HTS -42
COc1ccc(Cl)cc1NC(=O)C1CC(c2c(F)cccc2Cl)=NO1 (configuration not stated)	rRNA inh HTS -30
O=C(Nc1ccccc1F)N[C@H]1CC[C@@H](CC(=O)N2CCCCC2)O[C@@H]1CO	none
C[C@H](CO)N1C[C@H](C)[C@H](CN(C)C(=O)Nc2ccc(C(F)(F)F)cc2)Oc2ccc(NS(=O)(=O)c3ccc(F)cc3)cc2C1=O	none
[N-]=[N+]=NCc1ccccc1C[C@]1(C(=O)N2CCCCC2)N=C(c2ccc(OCCCO)cc2)O[C@H]1c1ccccc1	none (no result: rRNA inh HTS)
COc1ccccc1C#CC1=CC(=O)CC(C)(C)C1	rRNA inh HTS -23
COc1ccc(C2CC(=O)C=C(NCc3ccc4c(c3)OCO4)C2)cc1 (configuration not stated)	rRNA inh HTS -24 (no result: Cneo AK release, PglD inh, RAD54 branch)
Cc1noc(NC(=O)c2cccc(C(F)(F)F)c2)c1Cl	rRNA inh HTS -47.9 (no result: Cneo AK release, PglD inh, RAD54 branch)
O=C(Nc1ccc(F)cc1)N1C[C@@H]2[C@H](c3ccccc31)[C@H](CO)N2Cc1cocn1	Cneo AK release 91
COc1ccc(S(=O)(=O)N(C)C[C@H]2Oc3ccc(NC(=O)Nc4cccc5ccccc45)cc3C(=O)N([C@H](C)CO)C[C@H]2C)cc1	none (no result: RAD52 anneal inh, Cneo AK release, PglD inh, RAD54 branch)
C[C@@H]1CN([C@H](C)CO)C(=O)c2cccc(NS(C)(=O)=O)c2O[C@H]1CN(C)C(=O)Nc1ccccc1	none
CCCNC(=O)[C@H]1[C@H](CO)[C@H]2Cn3c(ccc(-c4ccccc4OC)c3=O)[C@H]2N1S(C)(=O)=O	none (no result: Cneo AK release, PglD inh, RAD54 branch)
C[C@@H]1CCCCO[C@H](CN(C)Cc2ccc(C(F)(F)F)cc2)[C@H](C)CN([C@@H](C)CO)C(=O)c2cc(NS(=O)(=O)c3cn(C)cn3)ccc2O1	none
O=C(O)c1cccc([N+](=O)[O-])c1C(=O)Nc1cccc2ccccc12	none
O=C(Nc1ccccc1)N1CCN(c2nc(-c3ccccc3)ns2)CC1	rRNA inh HTS -30 (no result: Cneo AK release, PglD inh, RAD54 branch)
Cc1cccc(N=NC(=S)NNc2cccc(C)c2)c1	rRNA inh HTS -20.4 (no result: Cneo AK release, PglD inh, RAD54 branch)
O=C(O)/C=C/C(=O)Nc1ccc2c(c1)C(=O)c1ccccc1C2=O	rRNA inh HTS -35 (no result: Cneo AK release, PglD inh, RAD54 branch)
C#CCOCCOCCOCCNc1nc(N2CCN(C(=O)CCCCCCCCCCNC(=O)[C@@H](CCC(=O)O)n3cc(CCCCCN)nn3)CC2)nc(N2CCN(C(=O)CCCCCCCCCCNC(=O)[C@H](CO)n3cc(CCCCCN)nn3)CC2)n1	none (no result: RAD52 anneal inh, rRNA inh HTS)
O=C(CN1C(=O)NC(c2ccccc2)(c2ccccc2)C1=O)NCc1cccs1	rRNA inh HTS -36
CCOC(=O)c1c(C)n(-c2ccccc2)c2ccc(OCCN(C)C)cc12	none
CCC(=O)Nc1ccc2c(c1)C(=O)N(C)C[C@H](OC)[C@@H](C)CN(Cc1ccccc1F)[C@@H](C)CO2	none
O=C(c1cccc(F)c1)N1C[C@@H]2[C@H](c3ccccc31)[C@H](CO)N2C(=O)c1cccc(F)c1	none
Cc1c(CCOC(=O)CC23CC4CC(CC(C)(C4)C2)C3)sc[n+]1CC(=O)c1ccccc1	RAD52 anneal inh 62.4 (no result: Cneo AK release, PglD inh, RAD54 branch)
Cc1cccc(/C=N/NC(=O)Cc2cccs2)c1	rRNA inh HTS -19
C[C@H]1CN([C@@H](C)CO)C(=O)c2cc(NS(=O)(=O)c3cn(C)cn3)ccc2O[C@H]1CN(C)Cc1ccc(Oc2ccccc2)cc1	none
O=S(=O)(/N=C(/Nc1ccc(Cl)c(S(=O)(=O)Nc2ccccc2Cl)c1)c1ccc(F)cc1)c1ccccc1	rRNA inh HTS -28! (no result: Cneo AK release, PglD inh, RAD54 branch)
COC(=O)C1=C/c2ccccc2C(C2CC2)N(Cc2ccc(OC)cc2)/C=C\1C(=O)OC (configuration not stated)	none (no result: rRNA inh HTS)
CN(C)CCCN(C(=O)c1ccc2c(c1)OCCO2)c1nc2cc3c(cc2s1)OCO3	none
O=C(CCc1c[nH]c2ccccc12)Nc1ccc(Nc2cccnc2)cc1	rRNA inh HTS -30.3 (no result: Cneo AK release, PglD inh, RAD54 branch)
COc1cccc(NC(=O)N(C)C[C@@H]2OCc3ccccc3-c3c(n(C)c4ccccc34)C(=O)N([C@H](C)CO)C[C@@H]2C)c1	none
O=[N+]([O-])c1cccnc1N1CCN(c2ccccc2F)CC1	rRNA inh HTS -34 (no result: Cneo AK release, PglD inh, RAD54 branch)
CCCNC(=O)[C@H]1[C@H](CO)[C@H]2Cn3c(cccc3=O)[C@H]2N1CC1CCCC1	none (no result: Cneo AK release, PglD inh, RAD54 branch)
FC(F)(F)c1cnc(N2CCCN(C(=S)Nc3ccccc3)CC2)c(Cl)c1	rRNA inh HTS -41
COc1cccc(OCCNS(=O)(=O)c2ccccc2[N+](=O)[O-])c1	rRNA inh HTS -22
O=C(C[C@H]1CC[C@H]2[C@@H](COC[C@@H](O)CN2S(=O)(=O)c2ccc(Cl)cc2)O1)NCCN1CCCC1	none
O=C(Nc1ccc(C(F)(F)F)cc1)N1[C@@H]2CNC[C@H]1C2c1ccc(-c2ccc(F)cc2)cc1 (some centres not stated)	RAD52 anneal inh 61 (no result: Cneo AK release, PglD inh, RAD54 branch)
COc1ccc(C2c3c(ncn(CCCO)c3=N)Oc3ccc4ccccc4c32)cc1 (configuration not stated)	rRNA inh HTS -47
